Experimental data reported in ChEMBL document CHEMBL1153046, “Synthesis and antitumor activity of substituted triazolo[4,3-a]pyrimidin-6-sulfonamide with an incorporated thiazolidinone moiety” (2009).

How the values were obtained:
Format in all cases: functional
HT-29 = test: Growth inhibition of human HT-29 cells after 48 hrs by sulforhodamine B assay; settings: HT-29, 48 h
Procedure, shortened: (§1)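 NCI 60-cell-line panel. Cells are grown in RPMI1640 with 5% fetal calf serum and 2 mM L-glutamine, seeded at a density set by growth characteristics, and preincubated 24 h. Compound is tested at a minimum of five concentrations at 10-fold dilution, with 48 h continuous exposure. Viability is read by sulforhodamine B protein assay. GI50, TGI and LC50 come from dose-response curves.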

[1] = Growth inhibition of human […] cells after 48 hrs by sulforhodamine B assay; procedure, shortened: as §1
UACC-62 = test: Growth inhibition of human UACC62 cells after 48 hrs by sulforhodamine B assay; settings: UACC-62, 48 h
Procedure, shortened: (§2)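 NCI 60-cell-line panel (nine cancer types), with cells grown in RPMI1640 plus 5% fetal calf serum and 2 mM L-glutamine. Cells are seeded at a density that depends on the line and preincubated 24 h. Compounds are then applied at a minimum of five 10-fold dilutions over a 5-log range with 48 h continuous exposure. Viability is read by SRB protein assay, and GI50 is derived from dose-response curves in units of 10^-5 M.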

MDA-MB-435 = test: Growth inhibition of human MDA-MB-435 cells after 48 hrs by sulforhodamine B assay; settings: MDA-MB-435, 48 h; procedure, shortened: as §1
NCI-H23 = test: Growth inhibition of human NCI-H23 cells after 48 hrs by sulforhodamine B assay; settings: NCI-H23, 48 h; procedure, shortened: as §1
CCRF-CEM = test: Growth inhibition of human CCRF-CEM cells after 48 hrs by sulforhodamine B assay; procedure, shortened: as §1
M14 = test: Growth inhibition of human M14 cells after 48 hrs by sulforhodamine B assay; settings: M14, 48 h; procedure, shortened: as §1
SF-268 [2] = test: Growth inhibition of human SF268 cells after 48 hrs by sulforhodamine B assay; settings: SF-268, 48 h; procedure, shortened: as §1
SF-268 [3] = test: Antiproliferative activity against human SF268 cells assessed as cell growth at 100 uM after 48 hrs by alamar blue assay; settings: SF-268, 48 h, read-out: Activity
Procedure, shortened: (§3)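 NCI three-cell-line primary screen. Cells are seeded and preincubated in microtiter plates. Compound is added at a single 10^-4 M concentration and cultures are incubated 48 h. The end-point is read with alamar blue. Results are given as percent growth relative to untreated control cells.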

NCI/ADR-RES = test: Growth inhibition of human NCI/ADR-RES cells after 48 hrs by sulforhodamine B assay; procedure, shortened: as §1
UACC-257 = test: Growth inhibition of human UACC257 cells after 48 hrs by sulforhodamine B assay; settings: UACC-257, 48 h; procedure, shortened: as §2
K562 = test: Growth inhibition of human K562 cells after 48 hrs by sulforhodamine B assay; settings: K562, 48 h; procedure, shortened: as §1
HOP-62 = test: Growth inhibition of human HOP62 cells after 48 hrs by sulforhodamine B assay; settings: HOP-62, 48 h; procedure, shortened: as §1
COLO 205 = test: Growth inhibition of human COLO205 cells after 48 hrs by sulforhodamine B assay; settings: COLO 205, 48 h; procedure, shortened: as §1
MCF7 [4] = test: Antiproliferative activity against human MCF7 cells assessed as cell growth at 100 uM after 48 hrs by alamar blue assay; settings: MCF7, 48 h, read-out: Activity; procedure, shortened: as §3
HCT-116 = test: Growth inhibition of human HCT116 cells after 48 hrs by sulforhodamine B assay; settings: HCT-116, 48 h; procedure, shortened: as §1
OVCAR-5 = test: Growth inhibition of human OVCAR5 cells after 48 hrs by sulforhodamine B assay; settings: OVCAR-5, 48 h; procedure, shortened: as §1
NCI-H460 = test: Antiproliferative activity against human NCI-H460 cells assessed as cell growth at 100 uM after 48 hrs by alamar blue assay; settings: NCI-H460, 48 h, read-out: Activity; procedure, shortened: as §3
NCI-H226 = test: Growth inhibition of human NCI-H226 cells after 48 hrs by sulforhodamine B assay; settings: NCI-H226, 48 h; procedure, shortened: as §1
SF-539 = test: Growth inhibition of human SF539 cells after 48 hrs by sulforhodamine B assay; settings: SF-539, 48 h; procedure, shortened: as §1
SK-MEL-2 = test: Growth inhibition of human SK-MEL-2 cells after 48 hrs by sulforhodamine B assay; settings: SK-MEL-2, 48 h; procedure, shortened: as §1
A498 = test: Growth inhibition of human A498 cells after 48 hrs by sulforhodamine B assay; settings: A498, 48 h; procedure, shortened: as §1
IGROV-1 = test: Growth inhibition of human IGROV1 cells after 48 hrs by sulforhodamine B assay; settings: IGROV-1, 48 h; procedure, shortened: as §1
KM12 = test: Growth inhibition of human KM12 cells after 48 hrs by sulforhodamine B assay; settings: KM12, 48 h; procedure, shortened: as §1
SN12C = test: Growth inhibition of human SN12C cells after 48 hrs by sulforhodamine B assay; procedure, shortened: as §1
CAKI-1 = test: Growth inhibition of human Caki1 cells after 48 hrs by sulforhodamine B assay; settings: CAKI-1, 48 h; procedure, shortened: as §1
OVCAR-8 = test: Growth inhibition of human OVCAR8 cells after 48 hrs by sulforhodamine B assay; settings: OVCAR-8, 48 h; procedure, shortened: as §1
SK-MEL-5 = test: Growth inhibition of human SK-MEL-5 cells after 48 hrs by sulforhodamine B assay; settings: SK-MEL-5, 48 h; procedure, shortened: as §1
MDA-MB-231 = test: Growth inhibition of human MDA-MB-231 cells after 48 hrs by sulforhodamine B assay; settings: MDA-MB-231, 48 h; procedure, shortened: as §1
MCF7 [5] = test: Growth inhibition of human MCF7 cells after 48 hrs by sulforhodamine B assay; settings: MCF7, 48 h; procedure, shortened: as §1
[6] = read-out: LC50 (the source's name)

**Q.** What does the source list for COc1ccc(/C=N/c2nc3[nH]nc(C)n3c(=O)c2S(=O)(=O)NN2C(=O)C(CN3CCN(C)CC3)SC2c2cccs2)cc1 (stereo not drawn)?
**A.** GI50 (HT-29): 1.96 µM; GI50 [1]: 2.56 µM; TGI [1]: 8.21 µM; CC50 [1, 6]: > 100 µM; GI50 (UACC-62): 1.47 µM; TGI (UACC-62): > 100 µM; CC50 (UACC-62; [6]): > 100 µM; GI50 (MDA-MB-435): 0.32 µM; TGI (MDA-MB-435): 5.2 µM; GI50 (NCI-H23): 1.16 µM; TGI (NCI-H23): 9.11 µM; GI50 (CCRF-CEM): 3.52 µM; TGI (CCRF-CEM): 16.1 µM; GI50 (M14): 1.36 µM; LC50 (concentration killing 50% of cells) (M14): > 100 µM; TGI (M14): > 100 µM; GI50 (SF-268 [2]): > 100 µM; TGI (SF-268 [2]): > 100 µM; CC50 (SF-268 [2]; [6]): > 100 µM; growth at 100 µM (SF-268 [3]): 58%; GI50 (NCI/ADR-RES): 1.5 µM; TGI (NCI/ADR-RES): 6.98 µM; GI50 (UACC-257): 2.52 µM; LC50 (UACC-257): > 100 µM; TGI (UACC-257): > 100 µM; GI50 (K562): 2.87 µM; LC50 (K562): 68.2 µM; TGI (K562): 6.75 µM; GI50 (HOP-62): 1.7 µM; LC50 (HOP-62): > 100 µM; TGI (HOP-62): > 100 µM; GI50 (COLO 205): 5.29 µM; TGI (COLO 205): 21 µM; growth at 100 µM (MCF7 [4]): 46%; GI50 (HCT-116): 1.01 µM; LC50 (concentration killing 50% of cells) (HCT-116): > 100 µM; TGI (HCT-116): 20 µM; GI50 (OVCAR-5): 8.31 µM; LC50 (concentration causing 50% net cell kill) (OVCAR-5): > 100 µM; TGI (OVCAR-5): > 100 µM; growth at 100 µM (NCI-H460): 24%; GI50 (NCI-H226): 11.8 µM; LC50 (concentration killing 50% of cells) (NCI-H226): > 100 µM; TGI (NCI-H226): > 100 µM; GI50 (SF-539): 1.77 µM; LC50 (SF-539): > 100 µM; TGI (SF-539): 5.58 µM; GI50 (SK-MEL-2): 5.55 µM; LC50 (concentration killing 50% of cells) (SK-MEL-2): > 100 µM; TGI (SK-MEL-2): > 100 µM; GI50 (A498): 0.5 µM; LC50 (concentration giving 50% net cell kill) (A498): > 100 µM; TGI (A498): 3.2 µM; GI50 (IGROV-1): 0.78 µM; LC50 (IGROV-1): > 100 µM; TGI (IGROV-1): 97.3 µM; GI50 (KM12): 3.02 µM; GI50 (SN12C): 4.68 µM; LC50 (SN12C): > 100 µM; TGI (SN12C): > 100 µM; GI50 (CAKI-1): 1.29 µM; LC50 (50% lethal concentration) (CAKI-1): > 100 µM; TGI (CAKI-1): > 100 µM; GI50 (OVCAR-8): 3.53 µM; TGI (OVCAR-8): 40.5 µM; GI50 (SK-MEL-5): 0.72 µM; TGI (SK-MEL-5): 7.11 µM; CC50 (SK-MEL-5; [6]): > 100 µM; GI50 (MDA-MB-231): 3.25 µM; LC50 (50% lethal concentration) (MDA-MB-231): > 100 µM; TGI (MDA-MB-231): 42.2 µM; GI50 (MCF7 [5]): 5.8 µM; TGI (MCF7 [5]): > 100 µM
